In ChEMBL document CHEMBL1153905, “Functionalized 3-benzylidene-indolin-2-ones: inducers of NAD(P)H-quinone oxidoreductase 1 (NQO1) with antiproliferative activity” (Bioorg Med Chem, 2009):

Columns and labels:
[1] = biological target: NAD(P)H dehydrogenase [quinone] 1 (Mus musculus) (UniProt Q64669); experiment: Induction of NQO1 activity in mouse Hepa-1c1c7 cells assessed as induction ratio at 5 uM after 48 hrs by MTT assay relative to control; format: cell-based
Method in brief: (§1)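 Hepa1c1c7 cells, 10,000 per well, 24 h, were then treated 48 h (DMSO ≤0.5%). Digitonin/EDTA lysates were assayed for menadione-dependent MTT-formazan formation using a G6P/G6PDH NADPH-generating mix with FAD at pH 7.4. The reaction ran 5 min, was stopped with dicoumarol, and read at A590. Degree of induction = (A test − blank)/(A control − blank). Ratios were read off the induction–concentration plot at the EROD test concentration.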

[2] = Cytotoxicity against mouse Hepa-1c1c7 cells after 48 hrs by MTT assay; format: cell-based; conditions: hepa-1c1c7, 48 h
Method in brief: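 Murine hepatoma cells in α-MEM with 10% heat- and charcoal-treated fetal calf serum, passages 6–17; MTT read-out as for the cancer lines but with 48 h compound exposure. Highest concentration tested 25 µM. IC50 from survival-versus-concentration curve; mean and SD, n = 3.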

CYP1A1 [3] = biological target: T1, CYP1A1 (Mus musculus, UniProt P00184); experiment: Induction of CYP1A1 activity in mouse Hepa-1c1c7 cells assessed as induction ratio at 5 uM after 48 hrs by EROD assay relative to control; format: ADME, cell-based
T1 sequence (P00184 whole entry): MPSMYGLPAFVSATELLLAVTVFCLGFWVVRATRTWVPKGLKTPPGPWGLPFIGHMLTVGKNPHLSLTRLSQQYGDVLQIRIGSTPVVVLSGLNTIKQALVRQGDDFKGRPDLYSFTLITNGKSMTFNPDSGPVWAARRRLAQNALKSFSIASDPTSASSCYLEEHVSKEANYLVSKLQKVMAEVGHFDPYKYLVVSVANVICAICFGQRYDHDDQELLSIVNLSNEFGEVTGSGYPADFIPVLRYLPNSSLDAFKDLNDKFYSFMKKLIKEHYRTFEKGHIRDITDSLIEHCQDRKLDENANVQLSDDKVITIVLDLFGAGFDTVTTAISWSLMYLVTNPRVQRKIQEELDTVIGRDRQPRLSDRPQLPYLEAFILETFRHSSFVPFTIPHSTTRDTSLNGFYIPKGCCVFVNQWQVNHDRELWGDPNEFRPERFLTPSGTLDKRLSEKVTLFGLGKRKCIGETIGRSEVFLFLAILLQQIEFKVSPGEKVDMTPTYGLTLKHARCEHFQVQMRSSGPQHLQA
Method in brief: (§2)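 Hepa1c1c7 cells were seeded at 10,000 per well and grown 24 h. They were then exposed 48 h to compound (final DMSO 0.5% v/v) at about 4 × the NQO1 CD. After a PBS wash, cells got 5 µM 7-ethoxyresorufin plus 2 mM salicylamide in medium, 37 °C, 40 min. Resorufin was read at ex 530/em 590 nm, corrected for compound fluorescence. Ratio = (F treated − blank)/(F DMSO control − blank); mean ± SD, n = 3.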

HCT-116 [4] = experiment: Cell cycle arrest in human HCT116 cells released from G1 block assessed as accumulation at G2/M phase at 15 uM after 24 hrs by flow cytometry; format: functional
HCT-116 [5] = experiment: Cell cycle arrest in human HCT116 cells released from G2 block assessed as accumulation at S phase at 15 uM after 24 hrs by flow cytometry; format: functional
HCT-116 [6] = experiment: Cell cycle arrest in human HCT116 cells released from G1 block assessed as accumulation at S phase at 15 uM after 24 hrs by flow cytometry; format: functional
HCT-116 [7] = experiment: Cell cycle arrest in human HCT116 cells released from G2 block assessed as accumulation at sub G1 phase at 15 uM after 24 hrs by flow cytometry; format: functional
HCT-116 [8] = experiment: Cell cycle arrest in human HCT116 cells released from G2 block assessed as accumulation at G1 phase at 15 uM after 24 hrs by flow cytometry; format: functional
HCT-116 [9] = experiment: Cell cycle arrest in human HCT116 cells released from G2 block assessed as accumulation at G2/M phase at 15 uM after 24 hrs by flow cytometry; format: functional
HCT-116 [10] = experiment: Cell cycle arrest in human HCT116 cells released from G1 block assessed as accumulation at sub G1 phase at 15 uM after 24 hrs by flow cytometry; format: functional
HCT-116 [11] = experiment: Cell cycle arrest in human HCT116 cells released from G1 block assessed as accumulation at G1 phase at 15 uM after 24 hrs by flow cytometry; format: functional
CYP1A1 [12] = biological target: T1, CYP1A1; experiment: Induction of CYP1A1 activity in mouse Hepa-1c1c7 cells assessed as induction ratio at 2.5 uM after 48 hrs by EROD assay relative to control; format: ADME, cell-based; method in brief: as §2
[13] = biological target: NAD(P)H dehydrogenase [quinone] 1 (Mus musculus) (UniProt Q64669); experiment: Induction of NQO1 activity in mouse Hepa-1c1c7 cells assessed as induction ratio at 2.5 uM after 48 hrs by MTT assay relative to control; format: cell-based; method in brief: as §1
[14] = biological target: NAD(P)H dehydrogenase [quinone] 1 (Mus musculus) (UniProt Q64669); experiment: Induction of NQO1 activity in mouse Hepa-1c1c7 cells assessed as induction ratio at 1 uM after 48 hrs by MTT assay relative to control; format: cell-based; method in brief: as §1
CYP1A1 [15] = biological target: T1, CYP1A1; experiment: Induction of CYP1A1 activity in mouse Hepa-1c1c7 cells assessed as induction ratio at 1 uM after 48 hrs by EROD assay relative to control; format: ADME, cell-based
Method in brief: (§3)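 About 10,000 Hepa1c1c7 cells/well cultured 24 h, then compound (0.5% DMSO final) for 48 h, at roughly 4 × the concentration doubling NQO1 activity. After PBS wash, cells given 5 µM 7-ethoxyresorufin plus 2 mM salicylamide, 37 °C, 40 min; resorufin fluorescence ex 530/em 590 nm, corrected for compound fluorescence. Ratio = (treated − blank)/(DMSO control − blank); mean ± SD, n = 3.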

CYP1A1 [16] = biological target: T1, CYP1A1; experiment: Induction of CYP1A1 activity in mouse Hepa-1c1c7 cells assessed as induction ratio at 20 uM after 48 hrs by EROD assay relative to control; format: ADME, cell-based; method in brief: as §2
[17] = biological target: NAD(P)H dehydrogenase [quinone] 1 (Mus musculus) (UniProt Q64669); experiment: Induction of NQO1 activity in mouse Hepa-1c1c7 cells assessed as induction ratio at 20 uM after 48 hrs by MTT assay relative to control; format: cell-based; method in brief: as §1
[18] = biological target: NAD(P)H dehydrogenase [quinone] 1 (Mus musculus) (UniProt Q64669); experiment: Induction of NQO1 activity in mouse Hepa-1c1c7 cells assessed as induction ratio at 7.5 uM after 48 hrs by MTT assay relative to control; format: cell-based; method in brief: as §1
CYP1A1 [19] = biological target: T1, CYP1A1; experiment: Induction of CYP1A1 activity in mouse Hepa-1c1c7 cells assessed as induction ratio at 7.5 uM after 48 hrs by EROD assay relative to control; format: ADME, cell-based; method in brief: as §2
[20] = biological target: NAD(P)H dehydrogenase [quinone] 1 (Mus musculus) (UniProt Q64669); experiment: Induction of NQO1 activity in mouse Hepa-1c1c7 cells assessed as induction ratio at 0.5 uM after 48 hrs by MTT assay relative to control; format: cell-based; method in brief: as §1
CYP1A1 [21] = biological target: T1, CYP1A1; experiment: Induction of CYP1A1 activity in mouse Hepa-1c1c7 cells assessed as induction ratio at 0.5 uM after 48 hrs by EROD assay relative to control; format: ADME, cell-based; method in brief: as §3
HCT-116 [22] = experiment: Antiproliferative activity against human HCT116 cells after 72 hrs by MTT assay; format: functional, cell-based; conditions: HCT-116, 72 h
Method in brief: (§4)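 Cells seeded at 10,000 (MCF7), 4000 (HCT116) or 5000 (CCL186) per well and grown 24 h; MCF7 and CCL186 in EMEM with pyruvate, glutamine, 10% FBS; HCT116 in McCoy's 5A with 10% FBS. Compounds from DMSO stocks (≤1% DMSO final), 72 h exposure; MTT 0.5 mg/ml for 3 h, formazan in DMSO read at 590 nm. IC50 from sigmoidal survival curve, three separate occasions.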

MCF7 [23] = experiment: Selectivity ratio of IC50 for human CCL186 cells to IC50 for human MCF7 cells
Method in brief: (§5)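 MTT assay. MCF7 and CCL186 cells were grown in EMEM/10% FBS, HCT116 in McCoy's 5A/10% FBS. Seeding was 10,000 (MCF7), 4000 (HCT116) and 5000 (CCL186) cells per well, 24 h. Compound exposure was 72 h, DMSO ≤1% final. MTT 0.5 mg/ml for 3 h, formazan dissolved in DMSO, A590. IC50 came from sigmoidal survival curves, with 3 separate occasions per concentration. Ratio = IC50 CCL186 / IC50 of the cancer line.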

[24] = Antiproliferative activity against human CCL186 cells after 72 hrs by MTT assay; format: cell-based; conditions: CCL186, 72 h; method in brief: as §4
MCF7 [25] = experiment: Antiproliferative activity against human MCF7 cells after 72 hrs by MTT assay; format: functional, cell-based; conditions: MCF7, 72 h; method in brief: as §4
[26] = Selectivity ratio of IC50 for human CCL186 cells to IC50 for human HCT116 cells; format: ADME, cell-based, HCT-116; conditions: CCL186 cells and HCT116 cells, read-out: Ratio IC50; method in brief: as §5

Sequence of NAD(P)H dehydrogenase [quinone] 1 (Mus musculus) (Q64669 whole entry): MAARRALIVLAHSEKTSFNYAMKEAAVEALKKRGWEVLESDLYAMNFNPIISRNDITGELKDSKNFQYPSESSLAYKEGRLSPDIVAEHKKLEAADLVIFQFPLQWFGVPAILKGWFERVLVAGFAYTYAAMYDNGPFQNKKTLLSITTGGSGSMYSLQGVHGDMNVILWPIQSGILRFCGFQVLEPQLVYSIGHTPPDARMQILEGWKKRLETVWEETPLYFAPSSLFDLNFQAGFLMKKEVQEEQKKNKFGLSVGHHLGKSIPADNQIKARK

COc1ccc(/C=C2/C(=O)Nc3ccccc32)cc1
Ratio [1]: 4.5
IC50 [2]: > 25 µM
fold induction at 48 h, 5 µM (CYP1A1 [3]): 1.04

O=C1Nc2ccccc2/C1=C\c1cccc(O)c1
Ratio [1]: 3.94
IC50 [2]: > 25 µM
fold induction at 48 h, 5 µM (CYP1A1 [3]): 1.11

COc1cc(/C=C2/C(=O)Nc3ccccc32)cc(OC)c1OC
Activity (HCT-116 [4]): 18.54%
Activity (HCT-116 [5]): 16.84%
Activity (HCT-116 [6]): 21.42%
Activity (HCT-116 [7]): 4.13%
IC50 [2]: > 25 µM
Activity (HCT-116 [8]): 42.06%
Activity (HCT-116 [9]): 36.45%
Activity (HCT-116 [10]): 3.78%
Activity (HCT-116 [11]): 56.85%

N#Cc1ccc(/C=C2/C(=O)Nc3ccccc32)cc1
IC50 [2]: > 25 µM

COc1cccc(/C=C2/C(=O)Nc3ccc(Cl)cc32)c1
fold induction at 48 h, 2.5 µM (CYP1A1 [12]): 1.32
Ratio [13]: 4.34
IC50 [2]: 17.5 µM

O=C1Nc2ccccc2/C1=C\c1ccccc1F
Ratio [1]: 6.8
IC50 [2]: > 25 µM
fold induction at 48 h, 5 µM (CYP1A1 [3]): 1.26

COc1ccc(/C=C2/C(=O)N(C)c3ccccc32)cc1O
Ratio [1]: 2.64
IC50 [2]: 15.5 µM
fold induction at 48 h, 5 µM (CYP1A1 [3]): 1.08

Cc1cccc(/C=C2/C(=O)Nc3ccccc32)c1
Ratio [14]: 4.04
IC50 [2]: > 25 µM
fold induction at 48 h, 1 µM (CYP1A1 [15]): 1.08

O=C1Nc2ccccc2/C1=C\c1ccncc1
fold induction at 48 h, 20 µM (CYP1A1 [16]): 1.01
Ratio [17]: 2.08
IC50 [2]: > 25 µM

COc1cccc(/C=C2\Nc3ccccc3C2=O)c1
Ratio [1]: 3.88
IC50 [2]: 21.2 µM
fold induction at 48 h, 5 µM (CYP1A1 [3]): 1.13

O=C1Nc2ccccc2/C1=C\c1ccccc1O
fold induction at 48 h, 20 µM (CYP1A1 [16]): 1.02
Ratio [17]: 3.35
IC50 [2]: > 25 µM

COc1ccc(/C=C2/C(=O)Nc3ccccc32)c(O)c1
fold induction at 48 h, 2.5 µM (CYP1A1 [12]): 2.35
Ratio [13]: 3.59
IC50 [2]: > 25 µM

Cc1ccc(/C=C2/C(=O)Nc3ccccc32)cc1
Ratio [18]: 3.05
fold induction at 48 h, 7.5 µM (CYP1A1 [19]): 1.07
IC50 [2]: > 25 µM

CCc1ccc(/C=C2/C(=O)Nc3ccccc32)cc1
Ratio [18]: 4.96
fold induction at 48 h, 7.5 µM (CYP1A1 [19]): 1.08
IC50 [2]: > 25 µM

O=C1Nc2ccccc2/C1=C\c1c[nH]c2ccccc12
Ratio [14]: 4.33
IC50 [2]: > 25 µM
fold induction at 48 h, 1 µM (CYP1A1 [15]): 1.28

COc1cccc(/C=C2/C(=O)Nc3ccccc32)c1
Ratio [14]: 4.21
IC50 [2]: > 25 µM
fold induction at 48 h, 1 µM (CYP1A1 [15]): 1.26

O=C1Nc2ccccc2/C1=C\c1cccc(Cl)c1
Ratio [20]: 4.47
IC50 [2]: 5.9 µM
fold induction at 48 h, 0.5 µM (CYP1A1 [21]): 1.21

COc1cc(/C=C2/C(=O)Nc3ccccc32)cc(OC)c1
IC50 (HCT-116 [22]): 5.8 µM
Ratio IC50 (MCF7 [23]): 4.1
IC50 [24]: 23.6 µM
IC50 [2]: 16 µM
IC50 (MCF7 [25]): 10.5 µM
selectivity ratio [26]: 2.2

O=C1Nc2ccccc2/C1=C\c1ccccc1C(F)(F)F
fold induction at 48 h, 20 µM (CYP1A1 [16]): 1.2
Ratio [17]: 2.96
IC50 [2]: > 25 µM
